In general, Ki refers to the dissociation constant of the complex between target and ligand, obtained from inhibition or displacement.

We go through 44 compounds from ChEMBL document CHEMBL3621123, “Discovery and Optimization of a Series of Pyrimidine-Based Phosphodiesterase 10A (PDE10A) Inhibitors through Fragment Screening, Structure-Based Design, and Parallel Synthesis” (J Med Chem, 2015).

Active and inactive are the calls of the source. No cut-off for these calls is given here. Where only a bound is given, the exact number is not on record here.

Data set [1] has as its target cAMP and cAMP-inhibited cGMP 3',5'-cyclic phosphodiesterase 10A (Homo sapiens, UniProt Q9Y233). Put plainly: Inhibition of human PDE10A2 transfected in AD293 cells by IMAP FP assay. It is filed as cell-based. In a few lines: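 Ki values are the mean of at least two determinations, each from a 10-point dose–response curve.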
Data set [2] is filed under the species Homo sapiens. Put plainly: Selectivity ratio of Ki for human PDE5A1 to Ki for human PDE10A2. The gist of the method:
(§1)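 The ratio is PDEx Ki divided by PDE10A Ki. Each Ki is the mean of at least two determinations, each from a 10-point dose–response curve.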

The species named for data set [3] is Homo sapiens. Put plainly: Selectivity ratio of Ki for human PDE7A to Ki for human PDE10A2. The gist of the method: as §1
For data set [4], the species on record is Homo sapiens. Put plainly: Selectivity ratio of Ki for human PDE11A4 to Ki for human PDE10A2. In a few lines: as §1
Data set [5] is filed under the species Homo sapiens. Put plainly: Selectivity ratio of Ki for human PDE9A2 to Ki for human PDE10A2. The gist of the method: as §1
The species named for data set [6] is Homo sapiens. As to the kind of experiment: Selectivity ratio of Ki for human PDE4A1A to Ki for human PDE10A2. In a few lines: as §1
For data set [7], the species on record is Homo sapiens. As to the kind of experiment: Selectivity ratio of Ki for human PDE8A1 to Ki for human PDE10A2. The gist of the method:
as §1

Data set [8] is described as follows: Selectivity ratio of Ki for rhesus monkey PDE2A3 to Ki for human PDE10A2. The gist of the method: as §1
For data set [9], the species on record is Homo sapiens. As to the kind of experiment: Selectivity ratio of Ki for human PDE1A to Ki for human PDE10A2. In a few lines:
as §1

Data set [10] is filed under the species Homo sapiens. As to the kind of experiment: Selectivity ratio of Ki for human PDE3A to Ki for human PDE10A2. In a few lines: as §1
Data set [11] is described as follows: Plasma concentration in Wistar Hannover rat at 5 mg/kg, ip measured after 3.5 hrs. It is filed as ADME, organism-based. In a few lines:
(§2)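 Plasma was sampled 3.5 h after a single ip dose, during the MK-801 hyperlocomotion study. Each value is the mean of two or three measurements.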

The next data set concerns Rattus norvegicus. As to the kind of experiment: Suppression of MK-801-induced hyperlocomotion in Wistar Hannover rat at 1 to 5 mg/kg, ip administered 120 mins followed by MK-801 induction measured after 90 mins. Format: functional, organism-based. In a few lines:
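Rats received ip doses of 1, 3 or 5 mg/kg and were then challenged with MK-801. Psychostimulant-induced locomotor activity was the read-out.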

The nature of data set [12]: Plasma concentration in Wistar Hannover rat at 3 mg/kg, ip measured after 3.5 hrs. It is filed as ADME, organism-based. The gist of the method:
as §2

A short description of data set [13]: Plasma concentration in Wistar Hannover rat at 1 mg/kg, ip measured after 3.5 hrs. It is filed as ADME, organism-based. In a few lines: as §2

Chain of cAMP and cAMP-inhibited cGMP 3',5'-cyclic phosphodiesterase 10A (Q9Y233 whole entry): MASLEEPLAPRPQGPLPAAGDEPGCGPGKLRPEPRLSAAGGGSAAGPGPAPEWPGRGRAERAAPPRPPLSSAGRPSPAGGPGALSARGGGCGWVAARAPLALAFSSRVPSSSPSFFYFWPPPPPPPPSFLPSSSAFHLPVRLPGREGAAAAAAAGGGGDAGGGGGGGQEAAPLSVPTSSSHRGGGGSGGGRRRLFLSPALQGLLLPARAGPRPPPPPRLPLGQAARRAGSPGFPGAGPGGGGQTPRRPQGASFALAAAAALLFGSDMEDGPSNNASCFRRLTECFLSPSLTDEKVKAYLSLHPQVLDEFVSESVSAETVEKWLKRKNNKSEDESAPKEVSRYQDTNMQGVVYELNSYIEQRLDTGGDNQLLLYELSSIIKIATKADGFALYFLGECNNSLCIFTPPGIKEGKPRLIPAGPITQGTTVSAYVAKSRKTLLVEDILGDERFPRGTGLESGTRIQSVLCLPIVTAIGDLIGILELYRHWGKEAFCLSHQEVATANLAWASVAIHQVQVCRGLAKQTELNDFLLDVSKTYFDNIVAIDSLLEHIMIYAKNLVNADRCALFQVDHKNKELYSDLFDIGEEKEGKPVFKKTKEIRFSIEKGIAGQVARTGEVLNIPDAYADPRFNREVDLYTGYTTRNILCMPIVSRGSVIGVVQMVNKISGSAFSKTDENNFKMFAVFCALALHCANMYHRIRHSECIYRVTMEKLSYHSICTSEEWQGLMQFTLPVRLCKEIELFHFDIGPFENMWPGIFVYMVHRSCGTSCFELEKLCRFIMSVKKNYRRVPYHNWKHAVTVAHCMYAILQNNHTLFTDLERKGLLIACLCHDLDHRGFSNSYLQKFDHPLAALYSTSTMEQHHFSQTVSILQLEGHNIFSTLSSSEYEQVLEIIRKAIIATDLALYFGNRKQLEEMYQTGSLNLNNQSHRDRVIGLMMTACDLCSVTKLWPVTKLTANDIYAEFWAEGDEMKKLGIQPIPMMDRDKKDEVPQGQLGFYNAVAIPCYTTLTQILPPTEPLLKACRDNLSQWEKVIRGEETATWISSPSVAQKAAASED

For `Cc1c(Cl)nc(C2CC2)nc1NCc1cccnc1`, the affinity in data set [1] corresponds to a Ki of 1000 nM. `Cc1c(Cl)nc(C2CC2)nc1N1CCCC1` had a Ki in data set [1] of 5300 nM. `Cc1c(Cl)nc(C2CC2)nc1NC(C)C`: in data set [1], the Ki came out at 3600 nM. Regarding `C=C(F)CNc1nc(C2CC2)nc(Cl)c1C`, in data set [1], the Ki stood at 180 nM. In [1], `Cc1c(Cl)nc(C2CC2)nc1NCc1ccccc1` gave a Ki of 1400 nM.

In the case of `Cc1ccc(CNc2nc(C3CC3)nc(Cl)c2C)cn1`, the inhibition constant Ki in [1] came to 130 nM.

On to `Cc1c(Cl)nc(C2CC2)nc1NCc1cncs1`, for which affinity in data set [1] was put at a Ki of 1000 nM. For `Cc1nc(CNc2nc(C3CC3)nc(Cl)c2C)cs1`, the Ki in data set [1] amounted to 18 nM. In turn, `Cc1nc(C)c(CNc2nc(OCCCc3nc4ccccc4s3)nc(Cl)c2C)s1` yielded a Ki in [1] of 0.055 nM.

`Cc1ncsc1CNc1nc(C2CC2)nc(Cl)c1C`: in data set [1], affinity was put at a Ki of 1600 nM.

Regarding `COc1ncc(CNc2nc(C3CC3)nc(Cl)c2C)s1`, the affinity in data set [1], expressed as Ki, was 10 nM. `Cc1c(Cl)nc(C2CC2)nc1Cl`: the Ratio Ki in the data set filed under Homo sapiens [2], in the data set filed under Homo sapiens [3], in the data set listed under Homo sapiens [4], in the data set filed under Homo sapiens [5], in the data set listed under Homo sapiens [6] and in the data set listed under Homo sapiens [7] was 1 in each case. For the same compound, the Ratio Ki (in data set [8]; in the data set filed under Homo sapiens [9]; in the data set filed under Homo sapiens [10]) was 1 in each case. The compound further returned a Ki in data set [1] of 8700 nM. For `Cc1nc(C)c(CNc2nc(OCCCc3cn4ccccc4n3)nc(Cl)c2C)s1`, the Ki in [1] amounted to 0.047 nM.

For the compound `Cc1nc(C)c(CNc2nc(OCCCc3ccc4ccccc4n3)nc(Cl)c2C)s1`, the Ratio Ki in the data set listed under Homo sapiens [2], in the data set listed under Homo sapiens [3], in the data set listed under Homo sapiens [4], in the data set listed under Homo sapiens [5], in the data set listed under Homo sapiens [6] and in the data set filed under Homo sapiens [7] was greater than 1000 throughout. Moreover, the Ratio Ki (in data set [8]; in the data set filed under Homo sapiens [9]; in the data set filed under Homo sapiens [10]) was greater than 1000 in each case. In addition, the concentration at 3.5 h in data set [11] was found to be 110 nM; in [12], 83 nM; in data set [13] it was 17 nM. Further, the inhibitory constant (Ki) in data set [1] was found to be 0.0082 nM. For the same compound, the outcome in the data set with Rattus norvegicus was Active.

`Cc1nc(C)c(CNc2nc(OCCc3ccccn3)nc(Cl)c2C)s1` came in with an inhibition constant (Ki) in [1] of 2 nM.

The compound `CCCOc1nc(Cl)c(C)c(NCc2sc(C)nc2C)n1` returned a Ki in [1] of 5.1 nM. Same read-out and setting: the result for `Cc1nc(C)c(CNc2nc(OCCc3ccccc3)nc(Cl)c2C)s1` reads 9 nM. Same read-out and setting: under `COc1nc(Cl)c(C)c(NCc2sc(C)nc2C)n1` stands 8.5 nM; under `Cc1c(Cl)nc(C2CC2)nc1NCc1cnn(C)c1`, 37 nM. Consider `Cc1c(Cl)nc(C2CC2)nc1N1CCCCC1`, for which the affinity in [1] corresponds to a Ki of 2100 nM. The compound `Cc1c(Cl)nc(C2CC2)nc1NC1CCCC1` yielded an inhibition constant Ki in data set [1] of 2800 nM. In [1], `Cc1c(Cl)nc(C2CC2)nc1NCc1ccon1` had a Ki of 810 nM. The same measure, in the same setting: the result for `Cc1nc(C)c(CNc2nc(OCCCc3ccc4cccnc4n3)nc(Cl)c2C)s1` reads 0.11 nM; that for `Cc1nc(C)c(CNc2nc(OCCC3CCCCC3)nc(Cl)c2C)s1`, 400 nM. Take `Cc1cc(CN(C)c2nc(C3CC3)nc(Cl)c2C)on1`: affinity in data set [1] was put at a Ki of 540 nM. Turning to `CCCNc1nc(C2CC2)nc(Cl)c1C`, the Ratio Ki in the data set filed under Homo sapiens [2] was 1; in the data set listed under Homo sapiens [3] it was 25; in the data set listed under Homo sapiens [4], 25; in the data set filed under Homo sapiens [5] it was 25; in the data set filed under Homo sapiens [6], 1; in the data set filed under Homo sapiens [7], 25. In addition, the Ratio Ki turned out to be 100 in data set [8], 25 in the data set listed under Homo sapiens [9] and 25 in the data set filed under Homo sapiens [10]. For the same compound, the Ki in data set [1] was 880 nM. `Cc1cc(CNc2nc(C3CC3)nc(Cl)c2C)on1`: the affinity in data set [1] corresponds to a Ki of 38 nM. In the case of `Cc1nc(C)c(CNc2nc(OCCO)nc(Cl)c2C)s1`, the inhibitory constant (Ki) in data set [1] was 12 nM. For the compound `Cc1c(Cl)nc(C2CC2)nc1N1CCNCC1`, affinity in [1] was put at a Ki of 4600 nM.

For `Cc1c(Cl)nc(C2CC2)nc1NC(C)c1ccncc1` (racemic), in [1], the affinity, expressed as Ki, was 890 nM. The same measure, in the same setting: the result for `CCNc1nc(C2CC2)nc(Cl)c1C` reads 1200 nM; that for `Cc1nc(C)c(CNc2nc(OCCCc3cnc4ccccc4n3)nc(Cl)c2C)s1`, 0.37 nM. Still for that read-out and setting: under `Cc1ncc(CNc2nc(C3CC3)nc(Cl)c2C)s1` stands 26 nM.

In the case of `Cc1c(Cl)nc(C2CC2)nc1NCc1ccoc1`, in data set [1], affinity was put at a Ki of 680 nM. `Cc1c(Cl)nc(C2CC2)nc1NCCc1cnn(C)c1` gave an inhibition constant Ki in data set [1] of 1500 nM. In [1], `Cc1nc(C)c(CNc2nc(OCCC3CCCCN3)nc(Cl)c2C)s1` (centres undefined) showed a Ki of 590 nM. In [1], `Cc1cc(CNc2nc(C3CC3)nc(Cl)c2C)no1` registered an inhibition constant (Ki) of 51 nM. As for `Cc1nc2c(s1)CN(c1nc(C3CC3)nc(Cl)c1C)CC2`, in [1], the Ki came out at 1300 nM. On the same count and under the same terms, the result for `Cc1nc(C)c(CNc2nc(OCCCc3nc4ccccc4[nH]3)nc(Cl)c2C)s1` reads 0.02 nM. Take `Cc1nc(C)c(CNc2nc(C3CC3)nc(Cl)c2C)s1`: the Ratio Ki in the data set filed under Homo sapiens [2] is 100; in the data set filed under Homo sapiens [3], greater than 1000; in the data set filed under Homo sapiens [4] it was 25; in the data set filed under Homo sapiens [5], greater than 1000; in the data set filed under Homo sapiens [6] it was 100; in the data set listed under Homo sapiens [7] it was greater than 1000. Also, the Ratio Ki (in data set [8]; in the data set listed under Homo sapiens [9]; in the data set listed under Homo sapiens [10]) was greater than 1000 in each case. The compound further yielded a Ki in data set [1] of 4.8 nM. In data set [1], `Cc1c(N)nc(C2CC2)nc1Cl` registered an inhibition constant Ki of 2200 nM.

`Cc1c(Cl)nc(C2CC2)nc1NCc1ccncc1` came in with a Ki in [1] of 200 nM. Take `Cc1csc(CNc2nc(C3CC3)nc(Cl)c2C)n1`: the affinity in data set [1], expressed as Ki, was 6800 nM. The same measure, in the same setting: the result for `Cc1c(Cl)nc(C2CC2)nc1N(C)Cc1cnn(C)c1` reads 220 nM.
